What was measured:
[1] = system: PC-3; experiment: Cytotoxicity against human PC3 cells after 72 hrs by sulforhodamine B assay; format: functional, cell-based; conditions: PC-3, 72 h
Procedure, shortened: (§1)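 Cells in 96-well plates were exposed in triplicate to a concentration gradient of each agent at 37 °C for 72 h, and growth was then measured by sulforhodamine B staining. IC50 is the concentration giving 50% growth inhibition relative to untreated control cells, calculated by the logit method.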

[2] = system: SK-OV-3; experiment: Cytotoxicity against human SKOV3 cells after 72 hrs by sulforhodamine B assay; format: functional, cell-based; conditions: SK-OV-3, 72 h; procedure, shortened: as §1

Row | Structure (SMILES) | IC50 [1] [nM] | IC50 [2] [nM]
1 | CC(C)[C@]12O[C@H]1[C@@H]1O[C@]13[C@]1(O[C@H]1C[C@H]1C4=C(CC[C@@]13C)C(=O)OC4)[C@]21CN(c2ccc3c(cnn3C)c2)CO1 | 365 | 79.7
2 | CC(C)[C@]12O[C@H]1[C@@H]1O[C@]13[C@]1(O[C@H]1C[C@H]1C4=C(CC[C@@]13C)C(=O)OC4)[C@]2(O)CNc1ccc2c(c1)CC(=O)O2 | 67.9 | 12.5
3 | CC(C)[C@]12O[C@H]1[C@@H]1O[C@]13[C@]1(O[C@H]1C[C@H]1C4=C(CC[C@@]13C)C(=O)OC4)[C@]2(O)Cn1cc(C2CC2)nn1 | > 10000 | > 10000
4 | CC(C)[C@]12O[C@H]1[C@@H]1O[C@]13[C@]1(O[C@H]1C[C@H]1C4=C(CC[C@@]13C)C(=O)OC4)[C@]2(O)CNc1ccc2oc(=O)ccc2c1 | 353 | 87.2
5 | CC(C)[C@]12O[C@H]1[C@@H]1O[C@]13[C@]1(O[C@H]1C[C@H]1C4=C(CC[C@@]13C)C(=O)OC4)[C@]2(O)CNc1ccc2c(c1)CC(=O)N2 | 54.1 | 38.4
6 | CC(C)[C@]12O[C@H]1[C@@H]1O[C@]13[C@]1(O[C@H]1C[C@H]1C4=C(CC[C@@]13C)C(=O)OC4)[C@]2(O)CNc1cccnc1 | 2810 | 745
7 | CC(C)[C@]12O[C@H]1[C@@H]1O[C@]13[C@]1(O[C@H]1C[C@H]1C4=C(CC[C@@]13C)C(=O)OC4)[C@]2(O)CNc1ccc2c(c1)C(=O)CCO2 | 172 | 32.1
8 | CC(C)[C@]12O[C@H]1[C@@H]1O[C@]13[C@]1(O[C@H]1C[C@H]1C4=C(CC[C@@]13C)C(=O)OC4)[C@]2(O)CNc1cccc2[nH]ccc12 | 97.8 | 53.8
9 | CC(C)[C@]12O[C@H]1[C@@H]1O[C@]13[C@]1(O[C@H]1C[C@H]1C4=C(CC[C@@]13C)C(=O)OC4)[C@]2(O)CNc1ccc2c(cnn2CCN2CCOCC2)c1 | 36.6 | 36.4
10 | CC(C)[C@]12O[C@H]1[C@@H]1O[C@]13[C@]1(O[C@H]1C[C@H]1C4=C(CC[C@@]13C)C(=O)OC4)[C@]2(O)CNc1ccc2nn(C)cc2c1 | 97 | 22.3
11 | CC(C)[C@]12O[C@H]1[C@@H]1O[C@]13[C@]1(O[C@H]1C[C@H]1C4=C(CC[C@@]13C)C(=O)OC4)[C@H]2O [EPITRIPTOIIDE] | 1320 | –
12 | CC(C)[C@]12O[C@H]1[C@@H]1O[C@]13[C@]1(O[C@H]1C[C@H]1C4=C(CC[C@@]13C)C(=O)OC4)[C@]2(O)CNc1ccc2cn[nH]c2c1 | 188 | 49
13 | CC(C)[C@]12O[C@H]1[C@@H]1O[C@]13[C@]1(O[C@H]1C[C@H]1C4=C(CC[C@@]13C)C(=O)OC4)[C@]2(O)CNc1ccc2nccnc2c1 | 157 | 369
14 | CC(C)[C@]12O[C@H]1[C@@H]1O[C@]13[C@]1(O[C@H]1C[C@H]1C4=C(CC[C@@]13C)C(=O)OC4)[C@]2(O)CNc1ccc2c(cnn2C)c1 | 132 | 15
15 | CC(C)[C@]12O[C@H]1[C@@H]1O[C@]13[C@]1(O[C@H]1C[C@H]1C4=C(CC[C@@]13C)C(=O)OC4)[C@]2(O)CNc1ccc2occc(=O)c2c1 | 341 | 368
16 | CC(C)[C@]12O[C@H]1[C@@H]1O[C@]13[C@]1(O[C@H]1C[C@H]1C4=C(CC[C@@]13C)C(=O)OC4)[C@]2(O)CNc1ccc2ncncc2c1 | 781 | 274
17 | COC(=O)n1ncc2cc(NC[C@@]3(O)[C@]45O[C@H]4C[C@H]4C6=C(CC[C@]4(C)[C@@]54O[C@H]4[C@@H]4O[C@@]43C(C)C)C(=O)OC6)ccc21 | 188 | 102
18 | CC(C)[C@]12O[C@H]1[C@@H]1O[C@]13[C@]1(O[C@H]1C[C@H]1C4=C(CC[C@@]13C)C(=O)OC4)[C@]2(O)CNc1ccc2c(c1)C(C)(C)C(=O)N2C | 84.9 | 11.7
19 | CC(C)[C@]12O[C@H]1[C@@H]1O[C@]13[C@]1(O[C@H]1C[C@H]1C4=C(CC[C@@]13C)C(=O)OC4)[C@]2(O)CNc1ccc2ncccc2c1 | 452 | 85
20 | CC(C)[C@]12O[C@H]1[C@@H]1O[C@]13[C@]1(O[C@H]1C[C@H]1C4=C(CC[C@@]13C)C(=O)OC4)[C@]2(O)CNc1ccc2nn(CCN3CCCCC3)cc2c1 | 66.1 | 99
21 | CC(C)[C@]12O[C@H]1[C@@H]1O[C@]13[C@]1(O[C@H]1C[C@H]1C4=C(CC[C@@]13C)C(=O)OC4)[C@]2(O)CNc1ccc2nn(CCN3CCOCC3)cc2c1 | 40.8 | 77
22 | COC(=O)c1cn(C[C@@]2(O)[C@]34O[C@H]3C[C@H]3C5=C(CC[C@]3(C)[C@@]43O[C@H]3[C@@H]3O[C@@]32C(C)C)C(=O)OC5)nn1 | > 10000 | > 10000
23 | CC(C)[C@]12O[C@H]1[C@@H]1O[C@]13[C@]1(O[C@H]1C[C@H]1C4=C(CC[C@@]13C)C(=O)OC4)[C@]2(O)CNc1ccc2[nH]ncc2c1 | 25.3 | 17.4
24 | CC(C)[C@]12O[C@H]1[C@@H]1O[C@]13[C@]1(O[C@H]1C[C@H]1C4=C(CC[C@@]13C)C(=O)OC4)[C@]21CN(c2ccc3c(cnn3CCN3CCOCC3)c2)CO1 | 253 | 152
25 | CC(C)[C@]12O[C@H]1[C@@H]1O[C@]13[C@]1(O[C@H]1C[C@H]1C4=C(CC[C@@]13C)C(=O)OC4)[C@]2(O)Cn1cc(-c2ccccc2)nn1 | > 10000 | > 10000
26 | COC(=O)c1n[nH]c2ccc(NC[C@@]3(O)[C@]45O[C@H]4C[C@H]4C6=C(CC[C@]4(C)[C@@]54O[C@H]4[C@@H]4O[C@@]43C(C)C)C(=O)OC6)cc12 | 264 | 35.8
